Screening results from PubChem BioAssay.
MC4R antag cAMP: antagonists of human melanocortin 4 receptor (MC4R). P32245. MC4R-expressing cells, MTII-stimulated cAMP, LANCE TR-FRET. inhibition, % at 6.5 µM. hit rate 0.48% among 360,000. AID 540295;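 active = inhibition above its plate's cutoff, the mean of tested wells on that plate plus 3 SD, cut at about 29% in these data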
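System: U2OS-MC4R stable cell line; Technique: Eu-cAMP/anti-cAMP TR-FRET, emission 671 nm; Repeats: single well per compound; Also added: Melanotan II; Dosing: one concentration, 6.5 µM nominal; Schedule: 30-min compound, 1-h challenge, 1-h detection, room temperature.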
m5-HT2A agonist: agonists of mouse serotonin 5-HT2A receptor (HTR2A) | P35363 | CHO-K1 mHTR2A beta-arrestin complementation, luminescence; percent of 30 µM serotonin response | activation, % at 7.6 µM | hit rate 0.66% among 360,000;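 active = activation above a run cutoff, the mean activation of all tested compounds plus 3 SD, cut at about 14% in these data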
MC4R barr agon: agonists of human melanocortin 4 receptor (MC4R) beta-arrestin; AID 540308; U2OS MC4R beta-arrestin complementation, luminescence; percent of melanotan II response, DMSO zero; activation, % at 8.9 µM; hit rate 0.98% among 360,000;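 active = activation above a per-plate cutoff, the mean activation of sample wells on that plate plus 3 SD, cut at about 8% in these data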
AHR activator: human AHR activation. AHR-responsive luciferase reporter cells, luminescence. hit rate 2.5% among 320,000. P35869. activation, % at 5 µM; in the data active = activation above about 47%
FXN GAA850 act: increases GAA850 frataxin promoter reporter activity. HEK293 lucGAA850 FXN promoter luciferase reporter, 24 h; percent of 10 µM SAHA response. activation, % at 6 µM. hit rate 0.56% among 360,000;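 active = activation above the average of all compounds screened plus 3 SD, cutoff fixed separately per campaign, cut at about 7.5% in these data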
Hits are given with their value; 0 = inactive; - = no result shown. A selection: hits, their analogues and other compounds. The true share with any hit is near 4.7%.

SMILES	MC4R antag cAMP	m5-HT2A agonist	MC4R barr agon	AHR activator	FXN GAA850 act
COC(=O)Nc1nc2ccc(-c3n[nH]c(=O)c4ccccc34)cc2[nH]1	0	0	0	0	0
Cc1cc2oc(=O)cc(CN3CCc4ccccc43)c2cc1Cl	0	0	0	50	0
Cc1[nH]n(-c2ccc([N+](=O)[O-])cc2)c(=O)c1C=NCCc1c[nH]c2ccccc12	0	0	8.4	0	0
CC1C/C(=N/Nc2nc3ccccc3[nH]2)CC(C)(C)C1 (centres undefined)	0	0	0	89	0
COc1cc(/C=C/C(=O)OCC(=O)Nc2cc(S(=O)(=O)N(C)C)ccc2Cl)ccc1O	0	0	8.9	0	0
CC(=O)Nc1ccnc(-c2cccnc2)n1	0	0	0	0	0
O=c1cc(-c2ccccc2)nc2nc(-c3ccccc3)[nH]n12	0	0	0	73.7	0
Cc1ccc2[nH]cc(CCNC(=O)c3ccco3)c2c1	0	0	0	97.3	0
Cc1cc(=O)[nH]c(/N=C(\N)Nc2ccc(Oc3ccccc3)cc2)n1	0	0	0	0	0
N#C/C(=C\c1cccnc1)c1nc2ccccc2[nH]1	0	0	0	0	0
Cc1cc(=O)oc2c1c(C)nn2-c1ccc(Br)cc1	0	0	0	67	0
CCc1ccc(NC(=O)CSc2nc3cc(C(=O)OC)ccc3c(=O)n2Cc2ccco2)cc1	0	0	0	0	0
COc1ccc([N+](=O)[O-])cc1NC1CCCCC1	0	0	0	0	0
C=CCn1c(SCC(=O)Nc2sccc2C(N)=O)nc2sc(C)c(C)c2c1=O	0	0	0	0	0
NC(=NCCc1ccccc1)NC(=O)c1cc(Cl)ccc1O	0	0	0	0	0
COC(=O)c1ccc(/C=N/Nc2nc3ccccc3[nH]2)cc1	0	0	0	48.1	0
CC1CN(C(=O)COC(=O)Cc2ccc(Cl)cc2)CC(C)O1 (centres undefined)	0	0	0	0	0
Cc1ccc(N2CCN(S(=O)(=O)c3ccc4oc(=O)ccc4c3)CC2)cc1Cl	0	0	0	0	0
Cc1nc2ccc(S(=O)(=O)Nc3ccc(-c4nc5cccnc5s4)cc3)cc2s1	0	0	0	69	0
Cc1nc2n[nH]c(N)c2nc1C	0	0	0	-	0
CC(C)NC(=S)N=Nc1c(O)[nH]c2ccc(C(C)C)cc12	0	0	0	67	0
O=C(CSCc1c(Cl)cccc1Cl)Nc1ccc2c(c1)OCO2	0	0	0	47.5	0
Brc1ccc2ncnc(Nc3cccc4ccccc34)c2c1	0	0	0	59	0
O=Nc1c(O)n(Cc2c(Cl)cccc2Cl)c2ccccc12	0	0	8.4	0	0
c1ccc(C2Oc3ccccc3C3CC(c4cccs4)=NN32)cc1 (centres undefined)	0	0	0	47.7	0
SMILES	MC4R antag cAMP	m5-HT2A agonist	MC4R barr agon	AHR activator	FXN GAA850 act
Cc1cccn2cc(-c3ccc(Cl)cc3)nc12	0	0	0	71	0
CN(C)C(=S)NC(=S)Nc1ccc2ccccc2c1	0	0	0	-	16.8
COc1ccccc1C(=O)Nc1nnc(-c2ccc3c(c2)CCCC3)o1	0	0	0	51.7	0
COc1ccccc1-c1cnc(C(O)c2ccc(Cl)cc2C)[nH]1 (centres undefined)	0	0	0	-	0
COc1ccc(CCNc2nc(-c3sc(C)nc3C)cs2)cc1OC	0	0	0	52.4	0
NS(=O)(=O)c1ccc(CCNc2ccn3nc(-c4ccc(OCCN5CCOCC5)cc4)cc3n2)cc1	0	0	0	-	0
Cc1nn(C)c(C(=O)NC(=S)Nc2ccccc2O)c1Cl	0	0	0	54	0
Cc1nc2ccc(NC(=O)[C@@H](NC(=O)c3c(F)cccc3F)C(C)C)cc2s1	0	0	0	0	0
CCCCNC(=O)C[C@@H]1C[C@@]2(C(=O)OCC)CCCC=C2N(Cc2ccc3c(c2)OCO3)C1=O	-	0	-	-	-
CC(=O)Nc1nccc(-c2cc(-c3ccccc3)no2)n1	-	-	-	50	-
O=C(N/N=C/c1ccccc1Cl)c1n[nH]c2c1CCCC2	0	0	0	0	0
O=C(NCCN1CCN(Cc2ccccc2)CC1)C1c2ccccc2C(=O)N2CCc3ccccc3C12 (centres undefined)	0	0	0	0	0
COc1ccc(C(=O)NC(=S)Nc2ccc([N+](=O)[O-])cc2C)cc1OC	0	0	8.9	0	0
Cc1cc(C)nc(Nc2nc(C(N)Cc3ccccc3)cs2)n1 (centres undefined)	0	0	0	-	0
Clc1ccccc1-c1nc(-c2ccccc2)n[nH]1	0	0	0	66	0
O=C(NNc1nc(-c2ccccc2)cs1)c1ccco1	0	0	0	71.7	0
CC(NC(=O)c1ccccc1Cl)c1ccc(-n2ccnc2)cc1 (centres undefined)	0	0	0	54	0
CC(=O)Nc1cccc(-c2csc(Nc3cc(C)ccn3)n2)c1	0	0	0	109	0
Nc1cc2[nH]c(=O)c3ccccc3c2cc1[N+](=O)[O-]	0	0	0	-	0
CC1CCCCC1NCC(=O)Nc1ccccc1-c1ccccc1 (centres undefined)	0	0	9.5	0	0
COC(=O)C[C@H]1C=C[C@H](NC(=O)c2cccc(F)c2)[C@@H](CO)O1	-	0	-	-	-
CC1(C)Oc2ccc3ccc(=O)oc3c2/C(=C/N)C1=O	0	0	0	0	0
CCCCc1c(-c2ccccc2OC)ncn1Cc1cccc(-c2ccccc2)c1	-	0	-	-	-
CCOCCn1c(CN2CCN(c3ccc(F)cc3)CC2)nc2c1c(=O)n(C)c(=O)n2C	0	0	0	0	0
CC(=O)O[C@@H](Cc1ccc(O)cc1)C(=O)CC(C)C	-	0	-	-	-
SMILES	MC4R antag cAMP	m5-HT2A agonist	MC4R barr agon	AHR activator	FXN GAA850 act
O=c1oc2ccccc2c(Nc2ccc3ccccc3c2)c1[N+](=O)[O-]	0	0	0	64.6	0
O=C(Cn1c2[n+](c3ccc(C(F)(F)F)cc31)CCCCC2)Nc1ccc(Br)cc1	30	0	0	0	0
CC(=NCCc1c(C)[nH]c2ccc(OCc3ccccc3)cc12)C1=C(O)CC(c2ccccc2)CC1=O (centres undefined)	0	0	0	77	0
O=c1c2[nH]c3ccccc3c2ncn1CCN1CCOCC1	0	0	0	0	0
C=CCOC(=O)Nc1c(C(=O)OC)[nH]c2ccccc12	0	0	0	57	0
O=C(Nc1ccccc1F)C1CCCC1	0	0	0	0	0
Cc1onc(-c2c(Cl)cccc2Cl)c1C(=O)NCCc1ccc(S(N)(=O)=O)cc1	0	0	0	0	0
COc1ccc(-c2c(-c3ccsc3)oc3ccc(N4CCOCC4)cc23)cc1	0	0	0	47	0
Cc1cc(Br)ccc1OCC(=O)N1CCCCCC1	0	0	0	0	0
COc1ccc(S(=O)(=O)Nc2ccc(-n3cnnn3)cc2)cc1[N+](=O)[O-]	0	0	0	0	0
COc1ccccc1NS(=O)(=O)c1ccc(C)c(NC(=O)c2c(C)noc2C)c1	0	0	0	0	0
